Key:
[1] = system: Entamoeba histolytica; assay: Antiamoebic activity against Entamoeba histolytica HM-1:IMSS trophozoites after 72 hrs by microdilution method; assay type: functional, organism-based
In short: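 E. histolytica HM1:IMSS trophozoites grown in TYIS-33 medium. Compounds dissolved in DMSO, diluted in medium to 1 mg/ml, then two-fold serial dilutions. Inoculum 1.7 × 10⁴ organisms/well. Plates gassed with N₂ and held at 37 °C for 72 h. Amoebae fixed in cold MeOH and stained with eosin, dye released with 0.1 N NaOH, OD read at 490 nm. Percent inhibition plotted against log dose; IC50 from linear regression.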

[2] = Cytotoxicity against human kidney epithelial cells after 44 hrs by MTT assay; assay type: cell-based; conditions: Epithelial cell
[3] = Selectivity index, ratio of IC50 for human kidney epithelial cells to IC50 for Entamoeba histolytica HM-1:IMSS trophozoites; set-up: species or system Epithelial cell
In short: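 Safety index calculated as IC50 in human kidney epithelial cells (MTT, 44 h plus 4 h) divided by IC50 against E. histolytica HM1:IMSS (72 h eosin-stained microdilution assay).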

| Structure (SMILES) | IC50 [1] [µM] | IC50 [2] [µM] | Ratio IC50 [3] |
| --- | --- | --- | --- |
| S=C(N1CCCC1)N1N=C(c2ccccc2)CC1c1ccc(C2CC(c3ccccc3)=NN2C(=S)N2CCCC2)cc1 (configuration not stated) | > 1.8 | > 90 | >50 |
| S=C(NC1CCCC1)N1N=C(c2ccccc2)CC1c1ccc(C2CC(c3ccccc3)=NN2C(=S)NC2CCCC2)cc1 (configuration not stated) | > 1.8 | > 90 | >50 |
| NC(=S)N1N=C(c2ccccc2)CC1c1ccc(C2CC(c3ccccc3)=NN2C(N)=S)cc1 (configuration not stated) | 1.57 | > 90 | >57.3 |
| Cc1cccc(NC(=S)N2N=C(c3ccccc3)CC2c2ccc(C3CC(c4ccccc4)=NN3C(=S)Nc3cccc(C)c3)cc2)c1 (configuration not stated) | > 1.8 | > 90 | >50 |
| Cc1ccc(NC(=S)N2N=C(c3ccccc3)CC2c2ccc(C3CC(c4ccccc4)=NN3C(=S)Nc3ccc(C)cc3)cc2)cc1 (configuration not stated) | > 1.8 | > 90 | >50 |
| CN(Cc1ccccc1)C(=S)N1N=C(c2ccccc2)CC1c1ccc(C2CC(c3ccccc3)=NN2C(=S)N(C)Cc2ccccc2)cc1 (configuration not stated) | > 1.8 | > 90 | >50 |
| Cc1ncc([N+](=O)[O-])n1CCO [METRONIDAZOLE] | – | > 100 | >55.55 |

Continued by falling IC50 [1], values first:

| IC50 [1] [µM] | Structure (SMILES) | IC50 [2] [µM] | Ratio IC50 [3] |
| --- | --- | --- | --- |
| 1.16 | S=C(NC1CCCCC1)N1N=C(c2ccccc2)CC1c1ccc(C2CC(c3ccccc3)=NN2C(=S)NC2CCCCC2)cc1 (configuration not stated) | > 90 | >77.6 |
| 0.92 | S=C(NC1CCCCCCC1)N1N=C(c2ccccc2)CC1c1ccc(C2CC(c3ccccc3)=NN2C(=S)NC2CCCCCCC2)cc1 (configuration not stated) | > 90 | >97.8 |
| 0.62 | Fc1ccc(NC(=S)N2N=C(c3ccccc3)CC2c2ccc(C3CC(c4ccccc4)=NN3C(=S)Nc3ccc(F)cc3F)cc2)c(F)c1 (configuration not stated) | > 90 | >145 |
| 0.42 | O=[N+]([O-])c1ccc(NC(=S)N2N=C(c3ccccc3)CC2c2ccc(C3CC(c4ccccc4)=NN3C(=S)Nc3ccc([N+](=O)[O-])cc3)cc2)cc1 (configuration not stated) | > 90 | >214 |

Source: ChEMBL document CHEMBL1152827, “Bis-pyrazolines: synthesis, characterization and antiamoebic activity as inhibitors of growth of Entamoeba histolytica” (Eur J Med Chem, 2009)
